Results published in ChEMBL document CHEMBL1144665, “Benzyl ether-linked glucuronide derivative of 10-hydroxycamptothecin designed for selective camptothecin-based anticancer therapy” (J Med Chem, 2008).
In brackets after ≈: the same amount, converted by molar mass.

Experiments:
[1] = Stability in human plasma assessed as degradation after 10 mins; format: ADME, cell-free; conditions: read-out: Activity
Procedure, shortened: (§1)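 Incubated in 95% human plasma at 37 °C up to 6 h. Aliquots neutralized with 12 mM phosphoric acid, extracted three times with ethyl acetate, dried, redissolved in mobile phase, filtered and analysed by reversed-phase HPLC with fluorescence detection.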

[2] = Cytotoxicity against human H298 cells assessed as inhibition of [3H]thymidine after 48 hrs; format: functional, cell-based
Procedure, shortened: (§2)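 Exponentially growing cells, 5 × 10³/well in RPMI with 10% bovine serum and penicillin/streptomycin, 37 °C, 5% CO₂, exposed to a range of drug concentrations (DMSO final ≤0.5%; vehicle controls). After 48 h, 12 h [³H]thymidine pulse (1 µCi/well); trypsinized cells counted for radioactivity. Triplicate wells, 1–3 experiments; IC50 interpolated from log dose–response curves.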

HepG2 [3] = experiment: Cytotoxicity against human HepG2 cells assessed as inhibition of [3H]thymidine after 48 hrs; format: functional, cell-based; procedure, shortened: as §2
[4] = Aqueous solubility in phosphate buffer at pH 4.0; format: physicochemical
Procedure, shortened: (§3)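 Excess solid equilibrated in 100 mM phosphate buffer (pH 4.0 or 7.0) at 25 °C for 24 h. Filtered through 0.2 µm, diluted in mobile phase and quantified by HPLC with fluorescence detection against calibration curves. Single determination.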

COLO 205 [5] = experiment: Cytotoxicity against human Colo 205 cells assessed as inhibition of [3H]thymidine after 48 hrs; format: functional, cell-based; procedure, shortened: as §2
HT-29 [6] = experiment: Cytotoxicity against human HT29 cells assessed as inhibition of [3H]thymidine after 48 hrs; format: functional, cell-based; procedure, shortened: as §2
[7] = Aqueous solubility in phosphate buffer at pH 7.0; format: physicochemical; procedure, shortened: as §3
Escherichia coli [8] = experiment: Ratio of […] of Escherichia coli beta-glucuronidase
Procedure, shortened: (§4)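 Prodrug at various concentrations incubated with 0.125 µg/mL E. coli β-glucuronidase, pH 7.0, 37 °C, 20 min; stopped with ice-cold MeOH to precipitate protein. Substrate and released 10-hydroxycamptothecin quantified by reversed-phase HPLC with fluorescence detection (ex 397, em 482 nm) against standard calibration curves; Km, Vmax and Vmax/Km derived.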

Escherichia coli [9] = experiment: Activity of Escherichia coli beta-glucuronidase; procedure, shortened: as §4
[10] = Cytotoxicity against human H298 cells assessed as inhibition of [3H]thymidine in presence of beta-glucuronidase after 48 hrs; format: functional, cell-based
Procedure, shortened: (§5)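 As the plain [³H]thymidine assay (5 × 10³ cells/well, RPMI/10% serum, 48 h exposure, then 12 h 1 µCi/well pulse, scintillation counting), but β-glucuronidase (5 µg/mL; 1 µg/well) added together with drug. Triplicate wells, 1–3 experiments; IC50 interpolated from log dose–response curves.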

Plasma = experiment: Stability in 95% human plasma; format: ADME, cell-free; procedure, shortened: as §1
COLO 205 [11] = experiment: Cytotoxicity against human Colo 205 cells assessed as inhibition of [3H]thymidine in presence of beta-glucuronidase after 48 hrs; format: functional, cell-based; procedure, shortened: as §5
[12] = Prodrug hydrolysis by Escherichia coli beta-glucuronidase assessed as release of 10-hydroxycamptothecin at pH 7.0; format: ADME; design: scale not given: the % may be the effect or the level left; conditions: buffer
Procedure, shortened: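 Substrate incubated with E. coli β-glucuronidase (0.1 µg/mL) in pH 7.0 phosphate buffer at 37 °C. Aliquots taken over time; substrate and released 10-hydroxycamptothecin quantified by fluorescence-detected reversed-phase HPLC. Triplicate determinations.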

HepG2 [13] = experiment: Cytotoxicity against human HepG2 cells assessed as inhibition of [3H]thymidine in presence of beta-glucuronidase after 48 hrs; format: functional, cell-based; procedure, shortened: as §5
HT-29 [14] = experiment: Cytotoxicity against human HT29 cells assessed as inhibition of [3H]thymidine in presence of beta-glucuronidase after 48 hrs; format: functional, cell-based; procedure, shortened: as §5

| Compound | metabolised at 10 min [1] [%] | IC50 [2] [nM] | IC50 (HepG2 [3]) [nM] | solubility [4] [µM] | IC50 (COLO 205 [5]) [nM] | IC50 (HT-29 [6]) [nM] | solubility ([7]; buffer) [µM] | Ratio (Escherichia coli [8]) [min⁻¹] | Km (Escherichia coli [9]) [µM] | Vmax (Escherichia coli [9]) [µM/min] | IC50 [10] [nM] | Stability (Plasma) | IC50 (COLO 205 [11]) [nM] | Activity [12] [%] | IC50 (HepG2 [13]) [nM] | IC50 (HT-29 [14]) [nM] | solubility ([7]; phosphate buffer, read-out: Solubility) [µM] |
| --- | --- | --- | --- | --- | --- | --- | --- | --- | --- | --- | --- | --- | --- | --- | --- | --- | --- |
| CC[C@@]1(O)C(=O)OCc2c1cc1n(c2=O)Cc2cc3cc(OC(=O)OCc4ccc(O[C@@H]5O[C@H](C(=O)OC)[C@@H](O)[C@H](O)[C@H]5O)cc4)ccc3nc2-1 | 70 | – | – | – | – | – | – | – | – | – | – | – | – | – | – | – | – |
| CC[C@@]1(O)C(=O)OCc2c1cc1n(c2=O)Cc2cc3cc(O)ccc3nc2-1 [HYDROXYCAMPTOTHECIN] | – | 6.9 | 5.4 | 13.7 (≈ 4.99 µg/mL) | 9.1 | 8.8 | 137 (≈ 49.9 µg/mL) | – | – | – | – | – | – | – | – | – | – |
| CC[C@@]1(O)C(=O)OCc2c1cc1n(c2=O)Cc2cc3c(NC(=O)OCc4ccc(O[C@@H]5O[C@H](C(=O)O)[C@@H](O)[C@H](O)[C@H]5O)cc4)cccc3nc2-1 | – | – | – | – | – | – | – | 0.03 | 30 | 0.86 | – | – | – | – | – | – | – |
| CC[C@@]1(O)C(=O)OCc2c1cc1n(c2=O)Cc2cc3cc(OCc4ccc(O[C@@H]5O[C@H](C(=O)O)[C@@H](O)[C@H](O)[C@H]5O)c([N+](=O)[O-])c4)ccc3nc2-1 | – | 91.1 | 56.5 | 1100 (≈ 761 µg/mL) | 94.2 | 97.8 | – | 15 | 0.18 | 2.7 | 11.1 | Stable | 10.2 | > 50 | 6.6 | 10 | 2600 (≈ 1800 µg/mL) |
